From ChEMBL document CHEMBL1155366, “Synthesis of novel ageladine A analogs showing more potent matrix metalloproteinase (MMP)-12 inhibitory activity than the natural product” (Bioorg Med Chem Lett, 2009)

Biological target: Macrophage metalloelastase (Homo sapiens, UniProt P39900)
Assay: Inhibition of human MMP12 catalytic domain
Procedure, shortened: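 Human MMP-12 catalytic domain (residues 84-255) in 50 mM Tris pH 7.5, 0.05% Brij-35, 10 mM CaCl₂, 1 mM DTNB. Preincubated with inhibitor in DMSO for 20 min at RT. The chromogenic thiopeptolide substrate (1 mM stock) was then added and the mix incubated 30–80 min at 37 °C. Reaction stopped with 0.2 M EDTA (pH 8.0); color read at 405 nm.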

Chain of Macrophage metalloelastase (P39900 whole entry, the tested form may be a part): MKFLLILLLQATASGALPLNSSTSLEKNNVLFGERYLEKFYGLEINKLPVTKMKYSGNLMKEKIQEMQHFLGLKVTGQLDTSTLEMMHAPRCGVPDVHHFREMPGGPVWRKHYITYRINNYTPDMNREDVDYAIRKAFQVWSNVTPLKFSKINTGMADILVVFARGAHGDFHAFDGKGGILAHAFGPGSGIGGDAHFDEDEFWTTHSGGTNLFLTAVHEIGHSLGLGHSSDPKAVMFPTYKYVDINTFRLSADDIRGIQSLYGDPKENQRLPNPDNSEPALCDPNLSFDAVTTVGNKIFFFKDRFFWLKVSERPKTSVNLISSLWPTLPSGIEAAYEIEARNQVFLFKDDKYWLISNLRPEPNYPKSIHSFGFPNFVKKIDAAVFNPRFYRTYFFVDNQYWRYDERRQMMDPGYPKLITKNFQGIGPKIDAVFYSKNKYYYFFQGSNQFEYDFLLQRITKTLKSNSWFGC

Row | IC50 | Structure (SMILES)
1 | 2.99 µM | Nc1nc2c(-c3[nH]c(Br)c(CCc4ccccc4)c3Br)nccc2[nH]1
2 | 5.02 µM | Cc1c(Br)[nH]c(-c2nccc3[nH]c(N)nc23)c1Br
3 | > 100 µM | Nc1nc2c(-c3ccc(Br)[nH]3)nccc2[nH]1
4 | > 100 µM | Nc1nc2c(-c3[nH]c(Br)c(Br)c3CCc3ccccc3)nccc2[nH]1
5 | 1.24 µM | Nc1nc2c(-c3[nH]c(Br)c(Br)c3Br)nccc2[nH]1
6 | > 100 µM | Nc1nc2c(-c3cc(Br)c(-c4cccc(-c5ccccc5)c4)[nH]3)nccc2[nH]1
7 | > 100 µM | Nc1nc2c(-c3[nH]c(Br)c(CCc4ccc(C(F)(F)F)cc4)c3Br)nccc2[nH]1
8 | 2.02 µM | Nc1nc2c(-c3cc(Br)c(Cl)[nH]3)nccc2[nH]1
9 | > 100 µM | Nc1nc2c(-c3[nH]c(Br)c(Cc4ccccc4)c3Br)nccc2[nH]1
10 | > 100 µM | Nc1nc2c(-c3[nH]c(Br)c(CCc4ccccc4C(F)(F)F)c3Br)nccc2[nH]1
11 | > 100 µM | Nc1nc2c(-c3cc(Br)c(-c4ccccc4)[nH]3)nccc2[nH]1
12 | > 100 µM | Cc1cc(-c2nccc3[nH]c(N)nc23)[nH]c1Br
13 | > 100 µM | Nc1nc2c(-c3[nH]c(Br)c(CCc4cccc(C(F)(F)F)c4)c3Br)nccc2[nH]1
14 | 18.7 µM | Nc1nc2c(-c3cc(-c4ccccc4)c(Br)[nH]3)nccc2[nH]1
15 | > 100 µM | Nc1nc2c(-c3cc(Br)c[nH]3)nccc2[nH]1
16 | 5.02 µM | Nc1nc2c(-c3cc(Cl)c(Cl)[nH]3)nccc2[nH]1
17 | > 100 µM | Nc1nc2c(-c3cc(CCCc4ccccc4)c(Br)[nH]3)nccc2[nH]1
18 | > 100 µM | Cc1[nH]c(-c2nccc3[nH]c(N)nc23)c(Br)c1Br
19 | > 100 µM | Nc1nc2c(-c3cc(Cc4ccccc4)c(Br)[nH]3)nccc2[nH]1
20 | > 100 µM | Cc1[nH]c(-c2nccc3[nH]c(N)nc23)cc1Br
21 | > 100 µM | Nc1nc2c(-c3cc(Br)c(-c4ccc(-c5ccccc5)cc4)[nH]3)nccc2[nH]1
22 | > 100 µM | Nc1nc2c(-c3[nH]c(Br)c(CCCc4ccccc4)c3Br)nccc2[nH]1
23 | 10.2 µM | Nc1nc2c(-c3cc(CCc4ccccc4)c(Br)[nH]3)nccc2[nH]1
